SMILES strings stand for the structures. Some results are limits rather than exact numbers.

Experimental findings from ChEMBL document CHEMBL4325892, “4-tert-Pentylphenoxyalkyl derivatives - Histamine H3 receptor ligands and monoamine oxidase B inhibitors” (Bioorg Med Chem Lett, 2018) are described below.

Data set [1] addresses T1, Amine oxidase [flavin-containing] B (Homo sapiens, UniProt P27338).
T1 sequence (P27338 whole entry): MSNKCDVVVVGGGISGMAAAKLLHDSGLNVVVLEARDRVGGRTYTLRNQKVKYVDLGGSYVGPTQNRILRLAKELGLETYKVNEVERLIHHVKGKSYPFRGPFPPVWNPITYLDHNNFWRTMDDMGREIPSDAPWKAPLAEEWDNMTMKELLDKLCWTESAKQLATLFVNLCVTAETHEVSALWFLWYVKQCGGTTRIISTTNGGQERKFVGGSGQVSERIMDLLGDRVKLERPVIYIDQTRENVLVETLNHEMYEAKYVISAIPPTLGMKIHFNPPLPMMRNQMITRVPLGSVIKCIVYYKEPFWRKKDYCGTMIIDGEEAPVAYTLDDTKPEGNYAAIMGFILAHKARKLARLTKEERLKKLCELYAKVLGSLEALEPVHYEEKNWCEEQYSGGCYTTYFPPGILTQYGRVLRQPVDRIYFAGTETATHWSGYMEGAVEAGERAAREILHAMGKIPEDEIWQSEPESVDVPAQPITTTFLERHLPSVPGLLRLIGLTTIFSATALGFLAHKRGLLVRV
The experiment in a line: Inhibition of human MAO-B expressed in baculovirus infected BTI insect cells using p-tyramine as substrate preincubated for 30 mins followed by substrate addition and measured after 1 hr by fluorescence-based Amplex Red MAO assay.

Another data set deals with Histamine H3 receptor (Homo sapiens, UniProt Q9Y5N1). The experiment in a line: Displacement of [3H]-N-alpha-methylhistamine from human H3 receptor expressed in CHO-K1 cell membranes after 60 mins by microbeta2 scintillation counting analysis. In short, it runs like this: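 Radioligand binding with [3H]Nα-methylhistamine on membrane preparations from CHO-K1 cells stably expressing human H3 receptor; Ki reported as the mean of two independent experiments ± SEM.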
Chain of Histamine H3 receptor (Q9Y5N1 whole entry): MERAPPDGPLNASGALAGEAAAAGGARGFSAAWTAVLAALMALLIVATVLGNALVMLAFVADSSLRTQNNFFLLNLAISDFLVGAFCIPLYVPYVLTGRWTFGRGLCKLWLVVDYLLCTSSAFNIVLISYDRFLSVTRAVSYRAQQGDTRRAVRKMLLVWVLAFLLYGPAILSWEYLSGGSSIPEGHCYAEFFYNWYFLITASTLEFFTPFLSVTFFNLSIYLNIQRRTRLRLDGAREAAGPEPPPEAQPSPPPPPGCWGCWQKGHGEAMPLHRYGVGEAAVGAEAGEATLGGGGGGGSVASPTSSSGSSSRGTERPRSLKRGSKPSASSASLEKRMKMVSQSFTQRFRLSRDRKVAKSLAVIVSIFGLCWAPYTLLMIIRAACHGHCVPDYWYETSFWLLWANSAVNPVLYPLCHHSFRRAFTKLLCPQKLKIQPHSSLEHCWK

Another data set deals with T2, MAO-A (Homo sapiens, UniProt P21397).
T2 sequence (P21397 whole entry): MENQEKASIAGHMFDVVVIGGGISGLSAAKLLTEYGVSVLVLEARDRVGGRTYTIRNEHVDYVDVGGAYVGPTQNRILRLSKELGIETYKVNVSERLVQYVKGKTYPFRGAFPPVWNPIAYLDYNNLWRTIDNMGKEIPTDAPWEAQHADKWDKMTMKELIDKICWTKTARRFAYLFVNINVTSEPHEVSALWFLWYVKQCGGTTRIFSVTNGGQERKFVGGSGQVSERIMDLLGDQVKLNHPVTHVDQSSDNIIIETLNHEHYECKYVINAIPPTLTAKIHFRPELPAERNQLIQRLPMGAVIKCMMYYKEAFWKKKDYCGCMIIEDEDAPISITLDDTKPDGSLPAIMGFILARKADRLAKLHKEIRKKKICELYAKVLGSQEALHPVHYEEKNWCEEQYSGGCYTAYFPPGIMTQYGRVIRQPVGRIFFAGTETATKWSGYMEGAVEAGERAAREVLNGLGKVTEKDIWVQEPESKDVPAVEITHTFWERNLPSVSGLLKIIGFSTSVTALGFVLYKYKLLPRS
As to the kind of experiment: Inhibition of human MAO-A expressed in baculovirus infected BTI insect cells at 10 uM using p-tyramine as substrate preincubated for 30 mins followed by substrate addition and measured after 1 hr by fluorescence-based Amplex Red MAO assay relative to control. Particulars: probe p-tyramine; call rule not given here.

Data set [2] addresses T1, Amine oxidase [flavin-containing] B. The experiment in a line: Inhibition of human MAO-B expressed in baculovirus infected BTI insect cells at 1 uM using p-tyramine as substrate preincubated for 30 mins followed by substrate addition and measured after 1 hr by fluorescence-based Amplex Red MAO assay relative to control.
The target is the same in data set [3]. As to the kind of experiment: Non-competitive inhibition of human MAO-B expressed in baculovirus infected BTI insect cells at 0.2 to 20 nM preincubated with compound and p-tyramine for 22 mins followed by p-tyramine increase to 1 mM and measured every minute for 5 hrs by Lineweaver-Burk plot analysis. In short, it runs like this: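 Kinetic mode study: hMAO B activity measured at inhibitor 0, 0.2, 0.5 and 20 nM, each across six para-tyramine concentrations (0.05, 0.1, 0.5, 1.0, 1.5, 2.0 mM) to assign inhibition type.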

For data set [4] the target is unchanged. As to the kind of experiment: Reversible inhibition of human MAO-B expressed in baculovirus infected BTI insect cells at IC80 preincubated with compound and p-tyramine for 22 mins followed by p-tyramine increase to 1 mM and measured every minute for 5 hrs by fluorescence assay. In short, it runs like this: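 Reversibility test: hMAO B preincubated with inhibitor in the presence of 10 μM para-tyramine. After 22 min, para-tyramine raised to 1 mM, then fluorescence read every minute for 5 h.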

For the compound `CCC(C)(C)c1ccc(OCCCCCN2CCCCCC2)cc1`, in data set [1], half-maximal inhibition (IC50) required 1130 nM.

Turning to `CCC(C)(C)c1ccc(OCCCCCCN2CCCCCC2)cc1`, in data set [1], the IC50 stood at 390 nM.

`CCC(C)(C)c1ccc(OCCCN2CCCCCC2)cc1` showed a Ki at Histamine H3 receptor of 298 nM. In data set [1], this compound came in with an IC50 of 65 nM. This compound also came in with an inhibition at 1 h, 10 µM against MAO-A of 12%.

With `CCC(C)(C)c1ccc(OCCCCCN2CCCC(C)C2)cc1` (configuration not stated), the IC50 in data set [1] was over 1000 nM. Also, in data set [2], testing at 1 µM gave an inhibition of 29%.

For `CCC(C)(C)c1ccc(OCCCCN2CCCC(C)C2)cc1` (configuration not stated), the IC50 in data set [1] stood at 1230 nM. In other words, the single-digit micromolar range.

At Histamine H3 receptor, `CCC(C)(C)c1ccc(OCCCN2CCCC2)cc1` had a Ki of 63 nM. Further, in data set [1], the IC50 is 4.5 nM. The “inhibition (INH)” value in data set [3] and in data set [4] was “Active” in each case. Also, the inhibition at 1 h, 10 µM against MAO-A was 5%.

For `CCC(C)(C)c1ccc(OCCCN2CCCCC2)cc1`, the Ki at Histamine H3 receptor amounted to 37 nM. In data set [1], this compound displayed an IC50 of 19 nM. Also, at MAO-A, the inhibition at 1 h, 10 µM is 14%. In addition, in data set [4], the “inhibition (INH)” value was “Active”.

As to `CCC(C)(C)c1ccc(OCCCCN2CCCCC2)cc1`, in data set [1], the IC50 was determined as 379 nM. At MAO-A, this compound showed an inhibition at 1 h, 10 µM of 10%.

As for `CCC(C)(C)c1ccc(OCCCCCCN2CCC(C)CC2)cc1`, in data set [1], the IC50 is over 1000 nM. Also, in data set [2], the inhibition at 1 µM came out at 37%.

Regarding `CCC(C)(C)c1ccc(OCCCCCCN2CCCC(C)C2)cc1` (configuration not stated), the IC50 in data set [1] was over 1000 nM. This compound displayed an inhibition at 1 µM in data set [2] of 46%.

`CCC(C)(C)c1ccc(OCCCCCCCCN2CCCCCC2)cc1` registered an IC50 in data set [1] of over 1000 nM. In data set [2], the inhibition at 1 µM came to 40%.

In data set [1], `CCC(C)(C)c1ccc(OCCCCN2CCCCCC2)cc1` registered an IC50 of 609 nM.

In turn, `CCC(C)(C)c1ccc(OCCCCCCCCN2CCCC(C)C2)cc1` (configuration not stated) registered an IC50 in data set [1] of over 1000 nM. For the same compound, in data set [2], the inhibition at 1 µM amounted to 33%.

Consider `CCC(C)(C)c1ccc(OCCCN2CCC(C)CC2)cc1`, for which the Ki at Histamine H3 receptor was determined as 147 nM. Moreover, the IC50 in data set [1] was found to be 2070 nM.

As for `CCC(C)(C)c1ccc(OCCCCCCCN2CCCCC2)cc1`, the IC50 in data set [1] was over 1000 nM. Moreover, at 1 µM the inhibition in data set [2] was 18%.

Consider `CCC(C)(C)c1ccc(OCCCN2CCCC(C)(C)C2)cc1`, for which the Ki at Histamine H3 receptor was over 1000 nM. The compound further showed an IC50 in data set [1] of 417 nM. On MAO-A, this compound registered an inhibition at 1 h, 10 µM of 7%.

As to `CCC(C)(C)c1ccc(OCCCCN2CCC(C)CC2)cc1`, the IC50 in data set [1] is over 1000 nM. Also, in data set [2], at 1 µM the inhibition was 47%.

Consider `CCC(C)(C)c1ccc(OCCCN2CC(C)CC(C)C2)cc1` (configuration not stated), for which affinity at Histamine H3 receptor was put at a Ki of 753 nM. The compound further yielded an IC50 in data set [1] of 962 nM. In addition, the inhibition at 1 h, 10 µM at MAO-A stood at 7%.

For `CCC(C)(C)c1ccc(OCCCCCCCN2CCCCCC2)cc1`, half-maximal inhibition in data set [1] (IC50) required 1490 nM. In other words, the single-digit micromolar range.

In turn, `CCC(C)(C)c1ccc(OCCCCCCCCN2CCCCC2)cc1` returned an IC50 in data set [1] of over 1000 nM. This compound also returned an inhibition at 1 µM in data set [2] of 22%.

In data set [1], `CCC(C)(C)c1ccc(OCCCCCN2CCC(C)CC2)cc1` gave an IC50 of over 1000 nM. This compound gave an inhibition at 1 µM in data set [2] of 48%.

Compound `CCC(C)(C)c1ccc(OCCCCCCCCN2CCC(C)CC2)cc1` gave an IC50 in data set [1] of over 1000 nM. The compound further had an inhibition at 1 µM in data set [2] of 37%.

On to `CCC(C)(C)c1ccc(OCCCCCCCN2CCC(C)CC2)cc1`, for which the IC50 in data set [1] was over 1000 nM. For the same compound, testing at 1 µM in data set [2] gave an inhibition of 35%.

As to `CCC(C)(C)c1ccc(OCCCCCCN2CCCCC2)cc1`, in data set [1], the IC50 was over 1000 nM. The same compound yielded an inhibition at 1 µM in data set [2] of 21%.

For `CCC(C)(C)c1ccc(OCCCN2CCCCC2C)cc1` (configuration not stated), the Ki at Histamine H3 receptor stood at 437 nM. In data set [1], this compound displayed an IC50 of 20 nM. Besides, at MAO-A, the inhibition at 1 h, 10 µM was 5%. For the same compound, the “inhibition (INH)” value in data set [4] is reported as “Active”.

At Histamine H3 receptor, `CCC(C)(C)c1ccc(OCCCN2C(C)CCCC2C)cc1` (configuration not stated) came in with a Ki of 140 nM. In addition, the midpoint of inhibition in data set [1], the IC50, lay at 22 nM. On MAO-A, this compound displayed an inhibition at 1 h, 10 µM of 5%. For the same compound, the “inhibition (INH)” value in data set [4] is given as “Active”.

Consider `C[C@H](NCc1ccc(OCc2cccc(F)c2)cc1)C(N)=O` [SAFINAMIDE], for which, in data set [4], the “inhibition (INH)” value is “Active”.

As for `CCC(C)(C)c1ccc(OCCCCCN2CCCCC2)cc1`, the IC50 in data set [1] was over 1000 nM. In data set [2], this compound came in with an inhibition at 1 µM of 28%.

The compound `CCC(C)(C)c1ccc(OCCCCCCCN2CCCC(C)C2)cc1` (configuration not stated) had an IC50 in data set [1] of over 1000 nM. For the same compound, in data set [2], at 1 µM the inhibition was 35%.

In the case of `CCC(C)(C)c1ccc(OCCCN2CCCC(C)C2)cc1` (configuration not stated), at Histamine H3 receptor, the Ki was 100 nM. The compound further displayed a half-inhibitory concentration (IC50) in data set [1] of 428 nM. At MAO-A, this compound registered an inhibition at 1 h, 10 µM of 11%.
